Results on five molecules are retold here after ChEMBL document CHEMBL4622988, “Elucidation of Mechanism for Ligand Efficacy at Leukotriene B4 Receptor 2 (BLT2)” (ACS Med Chem Lett, 2020).

Calls of active or inactive are those of the source. The calls are words filed in the database; no cut-off is given here.

The target of test [1] is T1, Leukotriene B4 receptor 2 (Homo sapiens, UniProt Q9NPC1).
T1 sequence (Q9NPC1 whole entry): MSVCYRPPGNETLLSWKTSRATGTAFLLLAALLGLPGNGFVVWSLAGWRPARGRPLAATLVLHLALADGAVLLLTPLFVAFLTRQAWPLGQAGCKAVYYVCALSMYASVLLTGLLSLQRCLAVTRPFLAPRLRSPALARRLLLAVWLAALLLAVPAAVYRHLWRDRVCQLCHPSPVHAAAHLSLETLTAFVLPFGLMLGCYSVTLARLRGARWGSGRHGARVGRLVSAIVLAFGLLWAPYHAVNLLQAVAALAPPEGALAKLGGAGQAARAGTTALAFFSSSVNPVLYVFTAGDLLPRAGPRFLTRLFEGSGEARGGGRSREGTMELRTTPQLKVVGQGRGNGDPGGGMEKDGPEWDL
The test can be described thus: Displacement of [3H]LTB4 from HA-epitope tagged human BLT2 expressed in CHOK1 cells incubated for 60 mins by liquid scintillation counting method. It counts as cell-based, CHO-K1. Summed up: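 Competition binding: test ligand competed with 3H-LTB4 for binding to membranes prepared from cells expressing BLT2.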

For test [2], the target named is T2, Leukotriene B4 receptor 2 (Homo sapiens) (UniProt Q9NPC1).
T2 sequence (whole entry): T1 sequence (Q9NPC1 whole entry)
In words: Agonist activity at HA-epitope tagged human BLT2 expressed in CHOK1 cells assessed as induction of chemotactic motility at 300 nM incubated for 2 hrs by hematoxylin and eosin staining based optical microscopic method. It counts as cell-based. To be noted: CHO-K1. Summed up: (§1)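 CHO cells were transfected with wild-type BLT2, the Y271A mutant or the Y271A/N275A double mutant, then exposed to agonist to induce chemotactic motility. Migrating cells were fixed and stained with hematoxylin/eosin for counting.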

In test [3] the test system is CHO-K1. The test can be described thus: Agonist activity at HA-epitope tagged human BLT2 Y271A mutant expressed in CHOK1 cells assessed as induction of chemotactic motility at 300 nM incubated for 2 hrs by hematoxylin and eosin staining based optical microscopic method. It counts as cell-based. Summed up: as §1
Test [4] has as its system CHO-K1. The test can be described thus: Agonist activity at HA-epitope tagged human BLT2 Y271A/N275A double mutant expressed in CHOK1 cells assessed as induction of chemotactic motility at 300 nM incubated for 2 hrs by hematoxylin and eosin staining based optical microscopic method. It counts as cell-based. In short, it runs like this: as §1
The subject of test [5] is CHO-K1. In words: Agonist activity at HA-epitope tagged human BLT2 Y271A mutant expressed in CHOK1 cells assessed as induction of chemotactic motility at 100 nM incubated for 2 hrs by hematoxylin and eosin staining based optical microscopic method. It counts as cell-based. Summed up: as §1
Test [6] concerns CHO-K1. In words: Agonist activity at HA-epitope tagged human BLT2 Y271A/N275A double mutant expressed in CHOK1 cells assessed as induction of chemotactic motility at 100 nM incubated for 2 hrs by hematoxylin and eosin staining based optical microscopic method. It counts as cell-based. Summed up:
as §1

Test [7] concerns the target T2, Leukotriene B4 receptor 2 (Homo sapiens). In words: Agonist activity at HA-epitope tagged human BLT2 expressed in CHOK1 cells assessed as induction of chemotactic motility at 100 nM incubated for 2 hrs by hematoxylin and eosin staining based optical microscopic method. The format is cell-based. To be noted: CHO-K1. Summed up:
as §1

With `CCCCC(=O)N(Cc1ccc(-c2ccccc2C)cc1)c1ccccc1`, the Kd (usually the constant that tells how readily two partners part at equilibrium) in test [1] (cho-k1) was “Not Active”.

Regarding `CCCCC/C=C\C[C@@H](O)/C=C/C=C/C=C\[C@@H](O)CCCC(=O)O`, the result in test [2] and in test [3] was Active. Besides, in test [4], the outcome was inactive.

Take `CCCCC(=O)N(Cc1ccc(-c2ccccc2C(=O)O)cc1)c1ccccc1`: the result in test [5] and in test [6] was inactive. Besides, the Kd in test [1] (read-out: Kd) came out at 14.7 nM. The result in test [7] was Active.

In the case of `CCCCC[C@H](O)/C=C/C=C/C/C=C\CCCC(=O)O`, the outcome in test [5] and in test [6] was inactive. Moreover, the outcome in test [7] was Active.

For `CCCCC/C=C\C[C@H](O)/C=C/C=C\C/C=C\CCCC(=O)O`, the result in test [2] and in test [3] was Active. The result in test [4] was inactive.
